Source: PubChem BioAssay (Broad Institute)
INS-1E GSIS act: GLuc luminescence reporter in INS-1E cells, primary screen for activators of glucose-dependent secretion of insulin; activation, % at 16.6 µM; INS-1E GLuc reporter insulin secretion, 2-3 h; hit rate 0.61% among 370,000; AID 743287;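 active means lowest replicate activation of at least 40%, so every replicate reaches that level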;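 further: 0% = median of neutral control wells and 100% = median of IBMX positive control wells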
RAD52 anneal inh: inhibitors of human RAD52 DNA annealing. hit rate 0.46% among 360,000. recombinant RAD52 DNA annealing, FRET fluorescence. inhibition, % at 18.7 µM;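 active means every replicate showing at least 50% inhibition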
RAD54 inh: inhibitors of human RAD54 branch migration; inhibition, % at 10.4 µM; AID 602329; RAD54 Holliday junction branch migration, FAM/BHQ fluorescence; hit rate 0.14% among 360,000; Q92698;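 active means mean normalized replicate activity at least 40 and at least half of replicates scoring 40 or more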;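 further: 0% = median of neutral control wells and 100% = median of positive control wells; inhibitors cause a drop in the FAM fluorescence signal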
Target sequence (Q92698 whole entry, looked up): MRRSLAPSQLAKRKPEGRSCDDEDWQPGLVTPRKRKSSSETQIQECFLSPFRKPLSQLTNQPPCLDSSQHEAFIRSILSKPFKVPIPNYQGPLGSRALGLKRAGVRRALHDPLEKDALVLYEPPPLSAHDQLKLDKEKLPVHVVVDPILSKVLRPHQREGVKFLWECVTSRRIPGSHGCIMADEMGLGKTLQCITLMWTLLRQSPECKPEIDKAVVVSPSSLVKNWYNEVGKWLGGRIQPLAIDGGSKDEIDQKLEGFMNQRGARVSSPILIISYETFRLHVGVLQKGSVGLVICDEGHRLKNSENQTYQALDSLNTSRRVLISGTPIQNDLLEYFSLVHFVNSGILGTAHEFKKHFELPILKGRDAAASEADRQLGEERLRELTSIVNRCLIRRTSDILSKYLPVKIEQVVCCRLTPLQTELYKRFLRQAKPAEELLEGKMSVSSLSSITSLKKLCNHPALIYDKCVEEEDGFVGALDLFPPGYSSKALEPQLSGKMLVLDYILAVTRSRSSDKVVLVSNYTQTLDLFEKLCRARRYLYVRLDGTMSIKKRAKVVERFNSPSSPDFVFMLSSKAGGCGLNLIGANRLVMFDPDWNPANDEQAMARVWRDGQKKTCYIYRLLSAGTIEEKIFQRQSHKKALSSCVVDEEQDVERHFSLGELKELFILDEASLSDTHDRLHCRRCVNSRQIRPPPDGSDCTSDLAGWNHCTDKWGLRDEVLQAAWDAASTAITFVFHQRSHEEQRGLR
MLL AF4-AF9 inh: MLL-AF4/AF9 protein interaction inhibition | P42568 | AlphaScreen, biotin-AF4 peptide binding to FLAG-AF9 | inhibition, % at 10 µM | hit rate 0.47% among 350,000;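 active means every replicate reaching a set inhibition limit, whatever the replicate mean, cut at about 25% in these data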;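 further: 0% = plate neutral control median and 100% = total signal loss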
S100A4 MyoIIA: blocks human S100A4 binding to myosin IIA peptide; P26447; inhibition, % at 10.7 µM; AID 652163; hit rate 0.14% among 360,000; S100A4/TAMRA-MyoIIA peptide fluorescence polarization;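 active means mean inhibition of at least 70% across replicates, with every replicate also reaching that level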
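assay system = human S100A4 monomer with TAMRA-labelled myosin IIA peptide | also added = labelled myosin peptide probe, 5 nM | incubation = 5 min between mix addition and reading | control set = DMSO and TFP controls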
The depositor's hits bear a star; ! = a repeat was not active. Most compounds without a hit are left out; they make up all but 1.3% or so of the library.

`O=C(c1ccccn1)N1CC(=O)N2[C@@H](CO)[C@H](c3ccc(C#CC4CCCC4)cc3)[C@@H]2C1` gave INS-1E GSIS act -6, RAD52 anneal inh 17, MLL AF4-AF9 inh -1 and S100A4 MyoIIA 7.
For CO[C@H]1CN(C)C(=O)c2ccc(NC(=O)Nc3ccccc3)cc2OC[C@H](C)N(C(=O)Nc2c(C)noc2C)C[C@@H]1C the results were INS-1E GSIS act 3, RAD52 anneal inh 9, MLL AF4-AF9 inh -2 and S100A4 MyoIIA -7.
For COc1ccc(CN(C)C[C@H]2Oc3ccc(N(C)C)cc3CC(=O)N([C@H](C)CO)C[C@H]2C)cc1 the results were INS-1E GSIS act 14, RAD52 anneal inh 9, RAD54 inh -3, MLL AF4-AF9 inh 0 and S100A4 MyoIIA 3.
`COc1ccc(NC(=O)Nc2ccc3c(c2)C(=O)N([C@H](C)CO)C[C@@H](C)[C@@H](CN(C)Cc2ccccc2)OCCCC[C@H](C)O3)cc1` gave INS-1E GSIS act -24, RAD52 anneal inh 51*, RAD54 inh 0, MLL AF4-AF9 inh -4 and S100A4 MyoIIA 6.
`CCN(CC)CCN(C(=O)c1cccc(N2C(=O)CCC2=O)c1)c1nc2cc3c(cc2s1)OCO3` gave INS-1E GSIS act 10, RAD52 anneal inh 5, RAD54 inh 38, MLL AF4-AF9 inh 3 and S100A4 MyoIIA 1.
`COC(=O)COc1cc(OCC(=O)OC)c2c(-c3ccccc3)cc(=O)oc2c1` gave INS-1E GSIS act 64*, RAD52 anneal inh 2, RAD54 inh 6, MLL AF4-AF9 inh 0 and S100A4 MyoIIA 3.
For CC(=O)N1[C@H](C(=O)N[C@H](C)c2ccccc2)[C@@H](CO)[C@@H]2Cn3c(cccc3=O)[C@@H]21 the results were INS-1E GSIS act 1, RAD52 anneal inh -4, RAD54 inh 10, MLL AF4-AF9 inh 0 and S100A4 MyoIIA 110*.
Screening COc1ccc2c3c(n(C)c2c1)[C@H](CO)N(Cc1ccncc1)CC31CN(C(=O)NC(C)C)C1 returned INS-1E GSIS act 16 and MLL AF4-AF9 inh -3.
Screening CC(C)NC(=O)N(C)C[C@@H]1Oc2cc(C#Cc3ccccn3)ccc2S(=O)(=O)N([C@H](C)CO)C[C@H]1C returned INS-1E GSIS act 8, RAD52 anneal inh -2, RAD54 inh -2, MLL AF4-AF9 inh 0 and S100A4 MyoIIA -4.
`O=C1/C(=C/c2cccs2)NC(=S)N1C1CC1` gave INS-1E GSIS act 47*, RAD52 anneal inh -16, RAD54 inh 3, MLL AF4-AF9 inh 5 and S100A4 MyoIIA 6.
`O=C(NN=Cc1ccccc1Cl)c1cccc2ccccc12` gave INS-1E GSIS act 80*, RAD52 anneal inh -66, MLL AF4-AF9 inh -9 and S100A4 MyoIIA -8.
Screening CC(O)c1nc2ccccc2n1Cc1ccccc1 (centres undefined) returned INS-1E GSIS act 15, RAD52 anneal inh -11, RAD54 inh -3, MLL AF4-AF9 inh 2 and S100A4 MyoIIA 1.
C(=C\c1sc(Nc2ccccc2)n[n+]1-c1ccccc1)/c1ccccc1 was read as INS-1E GSIS act -1, RAD52 anneal inh -36, RAD54 inh 5, MLL AF4-AF9 inh 31* and S100A4 MyoIIA -2.
For COc1ccc2c3c(n(C)c2c1)[C@H](CO)N(Cc1ccccc1Cl)CC31CCN(C(=O)CN(C)C)CC1 the results were INS-1E GSIS act 6, RAD52 anneal inh -20, MLL AF4-AF9 inh 15 and S100A4 MyoIIA 8.
For CCOc1ncccc1C(=O)OCC(=O)NCCc1ccc(S(N)(=O)=O)cc1 the results were INS-1E GSIS act 40*, RAD52 anneal inh -4, RAD54 inh 4, MLL AF4-AF9 inh -7 and S100A4 MyoIIA 4.
For C[C@@H](O)C1NC(=O)[C@H](CCCCN)NC(=O)c2cc([N+](=O)[O-])cc(F)c2NCCCC[C@@H](C(N)=O)NC1=O (some centres undefined) the results were RAD54 inh 54*.
Screening COc1ccc(/C=C/c2cc(C(=O)O)c3ccccc3n2)cc1 returned INS-1E GSIS act -6, RAD52 anneal inh -158, RAD54 inh -5, MLL AF4-AF9 inh 5 and S100A4 MyoIIA 17.
Screening Cc1noc(C)c1S(=O)(=O)N(C)C[C@H]1Oc2ccc(NC(=O)Cc3cn(C)c4ccccc34)cc2CC(=O)N([C@H](C)CO)C[C@@H]1C returned INS-1E GSIS act -29, RAD52 anneal inh 21, RAD54 inh -3, MLL AF4-AF9 inh 7 and S100A4 MyoIIA -5.
For NC(N)=N/N=C/c1ccc(OCc2ccccc2)c(OCc2ccccc2)c1 the results were INS-1E GSIS act 439*, RAD52 anneal inh 10, RAD54 inh -3, MLL AF4-AF9 inh 20 and S100A4 MyoIIA -3.
`C[C@@H]1CN([C@H](C)CO)C(=O)c2c(c3ccccc3n2C)-c2ccccc2CO[C@@H]1CN(C)Cc1ccc2c(c1)OCCN2C` gave INS-1E GSIS act 14, RAD52 anneal inh 45, MLL AF4-AF9 inh 50* and S100A4 MyoIIA 6.
`C[C@@H]1CN([C@@H](C)CO)C(=O)Cc2cc(NS(=O)(=O)c3ccccc3)ccc2O[C@H]1CN(C)S(=O)(=O)c1cccs1` gave INS-1E GSIS act -13, RAD52 anneal inh -22, RAD54 inh -6, MLL AF4-AF9 inh 2 and S100A4 MyoIIA 6.
`COc1ccc(CCNC(=O)c2cnc3scc(C)n3c2=O)cc1OC` gave INS-1E GSIS act 61*, RAD52 anneal inh -4, RAD54 inh -3, MLL AF4-AF9 inh 0 and S100A4 MyoIIA -1.
`CC1CCCCN1C(=O)COC(=O)CSc1ccc(C(N)=O)cc1[N+](=O)[O-]` (centres undefined) gave INS-1E GSIS act 45*, RAD52 anneal inh -5, RAD54 inh -5, MLL AF4-AF9 inh -1 and S100A4 MyoIIA -4.
For CCOc1ccccc1CNC(=O)CCCc1cn(C)c2ccccc12 the results were RAD52 anneal inh -14, RAD54 inh -7, MLL AF4-AF9 inh 49* and S100A4 MyoIIA -3.
For CO[C@H]1CN(C)C(=O)c2ccc(NC(=O)Nc3cc(Cl)cc(Cl)c3)cc2OC[C@@H](C)NC[C@@H]1C the results were INS-1E GSIS act 15, RAD52 anneal inh 52*, RAD54 inh -1, MLL AF4-AF9 inh 6 and S100A4 MyoIIA -8.
`O=C(c1ccccc1)N1CC2(C1)[C@H](c1ccccc1)[C@@H](CO)N2Cc1ccccn1` gave INS-1E GSIS act -5, RAD52 anneal inh -20, MLL AF4-AF9 inh -4 and S100A4 MyoIIA 107*.
For COc1ccccc1CCn1cnc(-c2cccc(F)c2)c1CC(C)C the results were INS-1E GSIS act 141*, RAD52 anneal inh 0, MLL AF4-AF9 inh 4 and S100A4 MyoIIA 9.
`CC(C)C#Cc1ccc2c(c1)O[C@H](CN(C)S(=O)(=O)c1cn(C)cn1)[C@H](C)CN([C@@H](C)CO)S2(=O)=O` gave INS-1E GSIS act 1, RAD52 anneal inh -5, RAD54 inh 11, MLL AF4-AF9 inh 1 and S100A4 MyoIIA -6.
`COc1nc(N2CCOCC2)nc(-n2cccc2)n1` gave INS-1E GSIS act 57*, RAD52 anneal inh 0, RAD54 inh 1 and S100A4 MyoIIA -1.
